Assay [1] concerns Plasmodium falciparum. Put plainly: Antimalarial activity against Plasmodium falciparum Pf3D70087/N9 infected in immunodeficient HM-beta2 m null mouse after 7 days. The class given is functional.
The test system of assay [2] is Plasmodium falciparum. Put plainly: Antimalarial activity against Plasmodium falciparum Pf3D70087/N9 infected in immunodeficient HM-IL2Rgamma null mouse after 7 days. The class given is functional. In outline: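 Four-day test in female NOD-scid IL2Rγnull mice engrafted by daily i.p. injections of human erythrocytes. Mice were infected i.v. with 20 × 10^6 Pf3D70087/N9-infected hE, then randomized 3 days later (3/group) and dosed orally once daily for 4 days. Day-7 parasitemia was measured by SYTO-16/TER-119 flow cytometry relative to vehicle. ED90 came from a sigmoid dose-response fit.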

The subject of assay [3] is Plasmodium falciparum. The assay is described as follows: Antimalarial activity against Plasmodium falciparum PfV1S0176/N10 infected in immunodeficient HM-IL2Rgamma null mouse after 7 days. Format: functional.
For assay [4], the system named is Plasmodium falciparum. Put plainly: Antimalarial activity against Plasmodium falciparum Pf3D70087/N9 infected in immunodeficient HM-IL2Rgamma null mouse assessed as decreased parasitemia at 50 mg/kg, po for 4 days after 28 days. Format: functional, organism-based. Further details: dose 50 mg/kg. The method in brief: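 Engrafted NOD-scid IL2Rγnull mice each carried about […] Pf3D70087/N9-infected hE. They were dosed orally at 50 mg/kg once daily for four consecutive days. Peripheral blood was checked for parasites up to at least 28 days after treatment ended.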

Structures are written as SMILES. Activity calls are given as the source filed them. The calls are words filed in the database; no cut-off is given here.

Take `Cc1[nH]c(CO)c(-c2ccc(Oc3ccc(OC(F)(F)F)cc3)cc2)c(=O)c1Cl`: the ED90 was 0.6 mg/kg with Plasmodium falciparum [1], 0.6 mg/kg in the assay on Plasmodium falciparum [2] and less than 1 mg/kg in the assay on Plasmodium falciparum [3].

Turning to `C[C@H]1[C@H](OC(=O)CCC(=O)O)O[C@@H]2O[C@@]3(C)CC[C@H]4[C@H](C)CC[C@@H]1[C@@]24OO3` [ARTESUNATE], the ED90 is 12.7 mg/kg with Plasmodium falciparum [1], 12.9 mg/kg in the assay with Plasmodium falciparum [2] and less than 20 mg/kg with Plasmodium falciparum [3].

On to `CCN(CC)CCCC(C)Nc1ccnc2cc(Cl)ccc12` (stereo not drawn) [CHLOROQUINE], for which the results for the ED90 in the assay on Plasmodium falciparum [1], with Plasmodium falciparum [2] and in the assay on Plasmodium falciparum [3] were 4.4 mg/kg, 4.9 mg/kg and greater than 50 mg/kg, respectively. In addition, the outcome in the assay on Plasmodium falciparum [4] was Active.

Turning to `CCc1nc(N)nc(N)c1-c1ccc(Cl)cc1` [PYRIMETHAMINE], the ED90 in the assay with Plasmodium falciparum [1] is 0.9 mg/kg; in the assay on Plasmodium falciparum [2], 0.5 mg/kg; in the assay with Plasmodium falciparum [3] it was greater than 50 mg/kg.

The record behind these values is ChEMBL document CHEMBL1649209, “Improved murine model of malaria using Plasmodium falciparum competent strains and non-myelodepleted NOD-scid IL2Rgammanull mice engrafted with human erythrocytes” (2009).
